Data as given in ChEMBL document CHEMBL5137045, “Discovery of 2-(furan-2-ylmethylene)hydrazine-1-carbothioamide derivatives as novel inhibitors of SARS-CoV-2 main protease” (Eur J Med Chem, 2022).

Target: Replicase polyprotein 1ab (Severe acute respiratory syndrome coronavirus 2) (UniProt P0DTD1)
Assay: Inhibition of SARS CoV-2 main protease at 50 uM using DABCYL-KTSAVLQSGFRKM-E(EDANS)-NH2 as substrate preincubated for 30 mins followed by substrate addition and measured after 20 mins relative to control
Conditions: time 50.0 min
How it was run: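 FRET protease assay in 40 mM PBS, 100 mM NaCl, 1 mM EDTA, 0.1% Triton, pH 7.3. M^pro (0.5 μM) was preincubated with inhibitor 30 min at room temperature, then 20 μM substrate was added. Cleavage fluorescence (ex 360/em 460 nm) was read for 20 min. This covers preliminary screening and IC50; IC50 from Hill1 fit.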

Row | Structure (SMILES) | inhibition [%]
1 | O=[N+]([O-])c1cccc(-c2ccc(/C=N/NC(=S)Nc3ccccc3)o2)c1 | < 20
2 | Cc1cc(-c2ccc(/C=N/NC(=O)Nc3ccccc3)o2)c(C)c([N+](=O)[O-])c1 | < 20
3 | Nc1nonc1-c1nc2ccccc2n1CC(=O)N/N=C/c1ccc(-c2cccc(C(F)(F)F)c2)o1 | 25.5
4 | O=C(NCCCn1ccnc1)/C(=C\c1ccc(-c2cccc([N+](=O)[O-])c2)o1)NC(=O)c1ccccc1 | 28.8
5 | Cc1cc(C(=O)O)ccc1-c1ccc(/C=N/NC(=S)NCc2ccccc2)o1 | 55.9
6 | Cc1c(NC(=S)NC(=O)c2ccncc2)c(=O)n(-c2ccccc2)n1C | < 20
7 | Cc1cc(-c2ccc(/C=N/NC(=O)C(NC(=O)Cc3ccco3)C(C)C)o2)cc([N+](=O)[O-])c1C (stereo unspecified) | 62.8
8 | Cc1c(NC(N)=S)c(=O)n(-c2ccccc2)n1C | < 20
9 | O=c1sn(-c2cccc3ccccc23)c(=O)n1Cc1ccccc1 | 98.6
10 | CCOC(=O)N/N=C/c1ccc(-c2cccc(C(=O)O)c2)o1 | 29.4
11 | O=C(Cn1c2ccccc2c(=O)c2ccccc21)N/N=C/c1ccc(-c2ccc([N+](=O)[O-])cc2)o1 | 30
12 | CCNC(S)=Nc1c(C)n(C)n(-c2ccccc2)c1=O | < 20
13 | Cc1ccc([N+](=O)[O-])cc1-c1ccc(/C=N/NC(=O)Cn2c3ccccc3c(=O)c3ccccc32)o1 | 22.5
14 | O=C(Cn1c2ccccc2c(=O)c2ccccc21)N/N=C/c1ccc(-c2ccc([N+](=O)[O-])cc2Cl)o1 | 24.1
15 | Cc1c(NC(=S)N/N=C/c2ccccc2[N+](=O)[O-])c(=O)n(-c2ccccc2)n1C | < 20
16 | Cc1c(NC(=S)NC(=O)CC(C)C)c(=O)n(-c2ccccc2)n1C | < 20
17 | CC1=CC2=NC(=O)/C(=C\c3ccc(-c4cccc(C(=O)O)c4)o3)C(=N)N2O1 | < 20
18 | O=C(O)c1cccc(-c2ccc(/C=c3/sc4nc5ccccc5n4c3=O)o2)c1 | < 20
19 | Cc1c(C(=O)N/N=C/c2ccc(-c3ccc(Cl)c(C(=O)O)c3)o2)sc(N)c1C#N | 35.8
20 | C/C(=N\NC(=S)Nc1c(C)n(C)n(-c2ccccc2)c1=O)c1cccc([N+](=O)[O-])c1 | < 20
21 | COc1ccc(/N=C2/S/C(=C\c3ccc(-c4ccc(Cl)c(C(=O)O)c4)o3)C(=O)N2C)cc1 | 27.1
22 | C=CCNC(=S)N/N=C/c1ccc(-c2ccccc2[N+](=O)[O-])o1 | 28.4
23 | O=C(O)c1cccc(-c2ccc(/C=N/NC(=S)Nc3ccc(Cl)cc3)o2)c1 | 43.8

Row | Structure (SMILES) | inhibition [%]
24 | COCc1cc(C)nc(OCC(=O)N/N=C/c2ccc(-c3cccc(C(=O)O)c3)o2)c1C#N | 37.3
25 | O=C(CNC(=O)c1ccccc1F)N/N=C/c1ccc([N+](=O)[O-])o1 | < 20
26 | O=C(Cn1c2ccccc2c(=O)c2ccccc21)N/N=C/c1ccc(-c2ccc(O)c(C(=O)O)c2)o1 | 54.5
27 | O=C(N/N=C/c1ccc([N+](=O)[O-])o1)c1ccc(O)cc1O | < 20
28 | CCOC(=O)c1ccc(NC(=S)Nc2c(C)n(C)n(-c3ccccc3)c2=O)cc1 | < 20
29 | Cc1c(NC(=S)NC(=O)c2cccc(Br)c2)c(=O)n(-c2ccccc2)n1C | < 20
30 | O=C(O)c1cc(-c2ccc(/C=C3\NC(=O)N(Cc4ccccc4F)C3=O)o2)ccc1Cl | 53.4
31 | Cc1cccc(C(=O)NC(=S)Nc2c(C)n(C)n(-c3ccccc3)c2=O)c1 | < 20
32 | Cc1c(NC(=S)NC(=O)c2ccc(F)cc2)c(=O)n(-c2ccccc2)n1C | < 20
33 | Cc1ccc(OCC(=O)N/N=C/c2ccc(-c3cc([N+](=O)[O-])ccc3Cl)o2)c(C)c1 | < 20
34 | O=C(Cn1c2ccccc2c(=O)c2ccccc21)N/N=C/c1ccc(-c2ccccc2)o1 | 21.3
35 | CSC1=NSC2=NC(=O)/C(=C\c3ccc(-c4cccc(C(=O)O)c4)o3)C(=N)N12 | < 20
36 | Cc1cc(-c2ccc(/C=N/NC(=O)Cn3c(-c4nonc4N)nc4ccccc43)o2)ccc1[N+](=O)[O-] | 42.9
37 | Cc1c(NC(=S)NC(=O)c2ccccc2)c(=O)n(-c2ccccc2)n1C | < 20
38 | Nc1nnnn1CC(=O)N/N=C/c1ccc(-c2ccccc2C(=O)O)o1 | 34.5
39 | NC(=S)N/N=C/c1ccc(-c2ccc(C(=O)O)cc2)cc1 | 64
40 | Cc1c(NC(=S)NC(=O)c2cccc(I)c2)c(=O)n(-c2ccccc2)n1C | < 20
41 | C=CCNC(=S)N/N=C/c1ccc(-c2cc(C(=O)O)cc(C(=O)O)c2)o1 | 34.2
42 | C=CCNC(=S)N/N=C/c1ccc(-c2ccc([N+](=O)[O-])cc2)o1 | 51.4
43 | CNC(=S)N/N=C/c1ccc(-c2ccc(C(=O)O)cc2)o1 | 39.5
44 | CC1=NN(c2cccc(C(=O)O)c2)C(=O)/C1=C\c1ccc(-c2cccc(C(=O)O)c2)o1 | 28.5
45 | O=C(O)c1cccc(-c2ccc(/C=N/n3cnc4sc5c(c4c3=O)CCCC5)o2)c1 | 30
46 | O=C1NC(=S)N/C1=C/c1ccc(-c2ccccc2C(=O)O)o1 | < 20

Row | Structure (SMILES) | inhibition [%]
47 | Cc1c(NC(=S)NC(=O)c2ccc(Cl)cc2)c(=O)n(-c2ccccc2)n1C | < 20
48 | Cc1c(NC(=S)NCCCN(C)C)c(=O)n(-c2ccccc2)n1C | < 20
49 | O=C(O)c1cccc(-c2ccc(/C=N/Nc3nc(N4CCCC4)nc(N4CCCC4)n3)o2)c1 | < 20
50 | Cc1c(NC(=S)N/N=C/c2ccc(-c3ccc(Br)cc3)o2)c(=O)n(-c2ccccc2)n1C | 27.7
51 | Cc1cccc(NC(=O)CN2C(=O)N/C(=C\c3ccc(-c4cccc(C(=O)O)c4)o3)C2=O)c1 | 24.2
52 | O=[N+]([O-])c1ccc(-c2ccc(/C=N/c3cccc(-c4nc5ccccc5o4)c3)o2)cc1 | 21.3
53 | Cc1c(NC(=S)NC(=O)COc2ccccc2)c(=O)n(-c2ccccc2)n1C | < 20
54 | O=C(N/N=C/c1ccc(-c2ccc([N+](=O)[O-])cc2)o1)/C(=C\c1ccccc1O)NC(=O)c1ccccc1 | 38.3
55 | O=C(Cn1c2ccccc2c(=O)c2ccccc21)N/N=C/c1ccc(-c2cccc([N+](=O)[O-])c2)o1 | 26.8
56 | O=C(N/N=C/c1ccc([N+](=O)[O-])o1)c1c[nH]c2ccccc12 | < 20
57 | O=C(O)c1ccc(-c2ccc(/C=N/NC(=S)Nc3ccc(Cl)cc3)o2)cc1 | 27.5
58 | Cc1c(NC(=S)NCc2ccco2)c(=O)n(-c2ccccc2)n1C | < 20
59 | NC(=O)N/N=C/c1ccc(-c2ccc([N+](=O)[O-])cc2)o1 | < 20
60 | NC(=S)N/N=C/c1ccc(-c2cccc3ccccc23)o1 | 73.2
61 | COCc1c(Br)c(C)nc(OCC(=O)N/N=C/c2ccc(-c3ccc(Cl)c(C(=O)O)c3)o2)c1C#N | 38.3
62 | Cc1c(NC(=S)NC(=O)c2cncc(Br)c2)c(=O)n(-c2ccccc2)n1C | < 20
63 | O=C(O)c1cc(N/N=C/c2ccc(-c3ccc(Cl)c(C(=O)O)c3)o2)ccc1Cl | 28.2
64 | Cc1c(N=C(S)Nc2ccccc2)c(=O)n(-c2ccccc2)n1C | < 20
65 | Nc1nonc1C(=O)N/N=C/c1ccc(-c2cccc([N+](=O)[O-])c2)o1 | 31.2
66 | COCc1cc(C)nc(OCC(=O)N/N=C/c2ccc(-c3ccc(C(=O)O)cc3)o2)c1C#N | 36.2
67 | CCOC(=O)c1ccc(-c2ccc(/C=N/NC(=O)Cn3c4ccccc4c(=O)c4ccccc43)o2)cc1 | < 20
68 | N#Cc1c(/N=C/c2ccc(-c3ccc(Cl)c(C(=O)O)c3)o2)sc2c1CCCC2 | < 20
69 | Cc1ccc(C(=O)NC(=S)Nc2c(C)n(C)n(-c3ccccc3)c2=O)cc1 | < 20

Row | Structure (SMILES) | inhibition [%]
70 | Cc1c(-c2ccc(/C=N/NC(=O)Cn3c(-c4nonc4N)nc4ccccc43)o2)ccc([N+](=O)[O-])c1C | < 20
71 | COc1ccc(-c2ccc(/C=N/NC(=O)Cn3c(-c4nonc4N)nc4ccccc43)o2)c([N+](=O)[O-])c1 | < 20
72 | Cc1cccc(C)c1OCC(=O)N/N=C/c1ccc([N+](=O)[O-])o1 | < 20
73 | O=C(O)c1cc(-c2ccc(/C=N/Nc3nc(Nc4ccccc4)nc(Nc4ccccc4)n3)o2)ccc1O | 34.6
74 | O=C(Cn1c2ccccc2c(=O)c2ccccc21)N/N=C/c1ccc(-c2cc([N+](=O)[O-])ccc2Cl)o1 | < 20
75 | O=C(CNc1ccc2ccccc2c1)N/N=C/c1ccc(-c2ccc([N+](=O)[O-])cc2)o1 | 23
76 | C=C(C)CNC(=S)Nc1c(C)n(C)n(-c2ccccc2)c1=O | < 20
77 | Cc1c(/N=C/c2ccc(-c3cccc([N+](=O)[O-])c3)o2)c(=O)n(-c2ccccc2)n1C | < 20
78 | O=C(O)c1ccc(-c2ccc(/C=N/NC(=S)Nc3cccc(C(F)(F)F)c3)o2)cc1 | 38.6
79 | COc1c(C(=O)O)cccc1-c1ccc(/C=N/NC(N)=S)o1 | 79.8
80 | Cc1ccc(-c2ccc(/C=N/NC(=O)Cn3c4ccccc4c(=O)c4ccccc43)o2)cc1[N+](=O)[O-] | 55.4
81 | N=C1S/C(=C/c2ccc(-c3cccc(C(=O)O)c3)o2)C(=O)N1c1nonc1N | 30.3
82 | Cc1c(NC(=S)N(C)CCC#N)c(=O)n(-c2ccccc2)n1C | < 20
83 | COc1cc([N+](=O)[O-])ccc1-c1ccc(/C=N/NC(=O)Cn2c3ccccc3c(=O)c3ccccc32)o1 | 26
84 | O=C(N/N=C/c1ccc(-c2cccc(C(=O)O)c2)o1)Nc1ccc(Cl)cc1 | 44.6
85 | O=C(N/N=C/c1ccc(-c2ccc([N+](=O)[O-])cc2)o1)c1cc2ccccc2cc1O | < 20
86 | O=C(COCc1ccccc1Cl)N/N=C/c1ccc(-c2ccc([N+](=O)[O-])cc2)o1 | 23.3
87 | O=C(O)c1cccc(-c2ccc(/C=N/NC(=S)Nc3cccc(C(F)(F)F)c3)o2)c1 | 43
88 | O=C1NN(c2ccc(F)cc2)C(=O)/C1=C\c1ccc(-c2cccc(C(=O)O)c2)o1 | 33.8
89 | O=C(O)c1cccc(-c2ccc(/C=N/NC(=O)C3COc4ccccc4O3)o2)c1 (stereo unspecified) | 33.7
90 | COc1ccccc1OCC(=O)N/N=C/c1ccc(-c2cccc([N+](=O)[O-])c2)o1 | 24.2
91 | Cc1c(NC(=S)N/N=C/C(Cl)=C/c2ccc([N+](=O)[O-])cc2)c(=O)n(-c2ccccc2)n1C | 21.2
